Results: article PMC10839117 (Cell chemical biology, 2023)
“Also recorded” adds a separate entry of the source. Blank lines part the entries; values can stand above or below the molecule they belong to. Primed or numbered codes have the meaning given here. Where no end group is shown, it is not given here. [ ]: non-standard residue; d: D form. two‑PEG linker = not defined here; YHJ1039 = not defined here; PEG2′ = two-PEG linker

Legend:
KLHDC2 = target: T1, KLHDC2 (Homo sapiens, UniProt Q9Y2U9); assay: TR-FRET binding assay, KLHDC2
T1 sequence (Q9Y2U9 1-362): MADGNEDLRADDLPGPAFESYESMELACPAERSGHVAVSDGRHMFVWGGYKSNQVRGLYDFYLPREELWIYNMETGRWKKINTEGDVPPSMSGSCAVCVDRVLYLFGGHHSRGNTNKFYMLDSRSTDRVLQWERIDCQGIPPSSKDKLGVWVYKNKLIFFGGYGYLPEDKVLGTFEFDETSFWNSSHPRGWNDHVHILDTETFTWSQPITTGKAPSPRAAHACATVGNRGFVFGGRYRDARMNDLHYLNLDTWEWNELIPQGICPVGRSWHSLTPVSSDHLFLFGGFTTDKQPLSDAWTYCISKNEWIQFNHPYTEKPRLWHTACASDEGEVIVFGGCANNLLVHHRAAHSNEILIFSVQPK

MOLM-14 cells = assay: Cell proliferation assay; type: cell-based, human
In short: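 MOLM-14 cells were plated at low density and treated in triplicate or quadruplicate with DMSO-balanced test compound, with or without MLN4924. After 72 h, CellTiter-Glo was added for 10–15 min at room temperature and luminescence was read. Signal was normalised to DMSO-only wells, or to DMSO plus MLN4924 at the matching MLN4924 concentration.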

CDK4 [1] = target: T2, CDK4 (Homo sapiens, UniProt P11802); assay: Kinase degradation by Western blotting, CDK4; type: cell-based; conditions: MOLM-14 cells
T2 sequence (P11802 whole entry): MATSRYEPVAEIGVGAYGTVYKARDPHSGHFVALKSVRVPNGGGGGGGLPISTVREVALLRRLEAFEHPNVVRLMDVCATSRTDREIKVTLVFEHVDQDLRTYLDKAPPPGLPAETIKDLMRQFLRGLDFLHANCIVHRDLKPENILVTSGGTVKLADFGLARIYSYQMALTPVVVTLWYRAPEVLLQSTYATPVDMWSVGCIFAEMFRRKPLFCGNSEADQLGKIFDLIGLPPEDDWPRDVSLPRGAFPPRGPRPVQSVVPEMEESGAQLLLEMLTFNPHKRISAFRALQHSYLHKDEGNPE
In short: (§1)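 MOLM-14 cells (RPMI-1640, 10% FBS, 37°C, 5% CO2) were exposed to test compound for 24 h. Cells were washed in PBS, lysed with protease inhibitors, and equal protein was boiled in SDS sample buffer. Blots were blocked for at least 1 h in TBST/5% milk, then probed with kinase antibodies at 1:1,000 and HRP secondaries at 1:10,000. DC50 was taken from quantitative Western blotting.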

CDK6 = CDK6 (Homo sapiens, UniProt Q00534); assay: Kinase degradation by Western blotting, CDK6; type: cell-based; conditions: read-out: DC50 CDK6, MOLM-14 cells, 24 hours
CDK6, sequence (Q00534 whole entry): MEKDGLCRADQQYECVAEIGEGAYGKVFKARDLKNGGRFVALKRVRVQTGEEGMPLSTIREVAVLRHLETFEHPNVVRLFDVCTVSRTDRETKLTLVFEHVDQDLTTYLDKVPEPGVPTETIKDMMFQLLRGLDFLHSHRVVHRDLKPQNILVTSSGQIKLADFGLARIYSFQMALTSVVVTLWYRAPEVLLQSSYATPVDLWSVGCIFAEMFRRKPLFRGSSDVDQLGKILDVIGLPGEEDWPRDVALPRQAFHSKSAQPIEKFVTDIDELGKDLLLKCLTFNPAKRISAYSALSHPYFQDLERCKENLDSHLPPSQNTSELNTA
In short: as §1

WEE1 = WEE1 (Homo sapiens, UniProt P30291); assay: Kinase degradation by Western blotting, WEE1; type: cell-based; conditions: MOLM-14 cells
WEE1, sequence (P30291 whole entry): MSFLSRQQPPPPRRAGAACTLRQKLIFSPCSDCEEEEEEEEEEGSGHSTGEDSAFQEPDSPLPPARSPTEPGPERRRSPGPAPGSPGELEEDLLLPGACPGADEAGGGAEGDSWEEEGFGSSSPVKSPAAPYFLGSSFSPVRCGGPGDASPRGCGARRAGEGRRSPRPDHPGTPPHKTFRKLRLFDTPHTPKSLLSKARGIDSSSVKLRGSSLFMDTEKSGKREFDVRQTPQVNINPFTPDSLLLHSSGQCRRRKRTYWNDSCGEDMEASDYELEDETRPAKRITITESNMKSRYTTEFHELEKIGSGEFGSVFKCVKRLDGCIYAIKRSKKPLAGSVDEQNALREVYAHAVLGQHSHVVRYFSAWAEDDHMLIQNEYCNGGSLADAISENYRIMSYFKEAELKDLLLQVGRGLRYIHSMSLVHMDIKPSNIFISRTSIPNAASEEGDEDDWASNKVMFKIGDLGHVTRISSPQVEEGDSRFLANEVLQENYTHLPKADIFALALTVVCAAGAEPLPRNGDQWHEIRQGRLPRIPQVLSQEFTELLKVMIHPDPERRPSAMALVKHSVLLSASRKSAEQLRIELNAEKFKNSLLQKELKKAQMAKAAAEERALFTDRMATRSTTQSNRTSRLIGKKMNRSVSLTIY
In short: as §1

NEK9 = target: T3, NEK9 (Homo sapiens, UniProt Q8TD19); assay: Kinase degradation by Western blotting, NEK9; type: cell-based; conditions: read-out: DC50 NEK9, MOLM-14 cells, 24 hours
T3 sequence (Q8TD19 1-979): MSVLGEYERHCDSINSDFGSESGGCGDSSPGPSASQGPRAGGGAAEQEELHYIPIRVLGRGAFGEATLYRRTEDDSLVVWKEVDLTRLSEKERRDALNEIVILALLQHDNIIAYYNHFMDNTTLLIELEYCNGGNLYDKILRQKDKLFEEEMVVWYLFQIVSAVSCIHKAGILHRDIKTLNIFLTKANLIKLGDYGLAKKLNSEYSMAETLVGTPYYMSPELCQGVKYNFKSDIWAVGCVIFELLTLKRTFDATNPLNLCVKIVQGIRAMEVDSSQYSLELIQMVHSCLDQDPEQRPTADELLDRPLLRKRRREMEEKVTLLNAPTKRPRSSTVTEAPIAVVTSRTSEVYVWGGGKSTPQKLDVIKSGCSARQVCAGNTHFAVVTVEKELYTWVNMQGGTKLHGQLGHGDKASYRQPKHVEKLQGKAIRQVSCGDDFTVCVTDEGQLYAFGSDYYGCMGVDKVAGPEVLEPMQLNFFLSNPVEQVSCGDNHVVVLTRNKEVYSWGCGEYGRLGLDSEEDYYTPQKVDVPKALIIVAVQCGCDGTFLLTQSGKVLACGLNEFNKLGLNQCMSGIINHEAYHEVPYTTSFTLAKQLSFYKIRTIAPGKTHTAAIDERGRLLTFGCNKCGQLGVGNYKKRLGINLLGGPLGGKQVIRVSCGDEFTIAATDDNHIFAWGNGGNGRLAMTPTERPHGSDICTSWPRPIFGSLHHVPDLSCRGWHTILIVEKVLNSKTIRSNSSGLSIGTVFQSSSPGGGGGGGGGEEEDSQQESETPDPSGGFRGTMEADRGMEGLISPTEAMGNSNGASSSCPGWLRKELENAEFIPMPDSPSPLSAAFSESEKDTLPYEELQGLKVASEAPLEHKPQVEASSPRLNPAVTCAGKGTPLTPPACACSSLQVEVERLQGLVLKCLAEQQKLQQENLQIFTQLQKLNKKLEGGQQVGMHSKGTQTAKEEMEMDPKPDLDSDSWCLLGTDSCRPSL
In short: as §1

FAK = FAK (Homo sapiens, UniProt Q05397); assay: Kinase degradation by Western blotting, FAK; type: cell-based; conditions: read-out: DC50 FAK, MOLM-14 cells, 24 hours
FAK, sequence (Q05397 whole entry): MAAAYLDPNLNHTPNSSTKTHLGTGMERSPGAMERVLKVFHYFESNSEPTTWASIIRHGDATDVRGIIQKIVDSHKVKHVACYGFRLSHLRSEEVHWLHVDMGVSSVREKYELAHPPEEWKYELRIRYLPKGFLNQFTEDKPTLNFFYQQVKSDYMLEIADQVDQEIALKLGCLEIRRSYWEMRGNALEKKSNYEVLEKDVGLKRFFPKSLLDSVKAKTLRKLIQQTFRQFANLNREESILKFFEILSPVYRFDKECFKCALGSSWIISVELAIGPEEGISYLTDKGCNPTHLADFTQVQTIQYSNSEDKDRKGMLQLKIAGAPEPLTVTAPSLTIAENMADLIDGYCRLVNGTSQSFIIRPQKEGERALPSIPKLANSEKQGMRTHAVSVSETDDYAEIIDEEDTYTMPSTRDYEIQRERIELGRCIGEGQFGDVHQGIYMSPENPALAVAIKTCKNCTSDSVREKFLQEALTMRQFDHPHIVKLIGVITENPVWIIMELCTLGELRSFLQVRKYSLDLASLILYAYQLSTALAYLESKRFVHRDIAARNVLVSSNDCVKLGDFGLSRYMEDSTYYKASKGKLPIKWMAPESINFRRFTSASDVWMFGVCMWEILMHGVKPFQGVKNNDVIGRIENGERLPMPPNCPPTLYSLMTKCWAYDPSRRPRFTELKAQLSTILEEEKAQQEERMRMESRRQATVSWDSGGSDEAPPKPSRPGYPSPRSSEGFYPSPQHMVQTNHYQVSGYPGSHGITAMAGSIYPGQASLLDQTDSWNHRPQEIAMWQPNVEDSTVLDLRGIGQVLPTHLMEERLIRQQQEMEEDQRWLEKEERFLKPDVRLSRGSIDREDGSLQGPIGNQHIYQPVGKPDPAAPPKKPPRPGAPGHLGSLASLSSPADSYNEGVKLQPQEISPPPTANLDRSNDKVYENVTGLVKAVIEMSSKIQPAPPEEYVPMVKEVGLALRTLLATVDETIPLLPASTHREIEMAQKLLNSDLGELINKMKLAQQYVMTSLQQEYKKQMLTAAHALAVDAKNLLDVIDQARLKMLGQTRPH
In short: as §1

CDK4 [2] = target: T2, CDK4; assay: HiBiT degradation assay, CDK4; type: cell-based
In short: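 MOLM-14 cells were lentivirally transduced with HiBiT-tagged kinase (GSGS linker, EF1a promoter) and pooled after 1 μg/ml puromycin selection. Cells were pretreated for 2 h with 1 μM MLN4924, then treated with test compound for 6 h in triplicate or quadruplicate. Lytic HiBiT luminescence was normalised to the matching CellTiter-Glo viability signal and to DMSO for each treatment.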

[3] = target: WEE1 kinase domain (residues 290-576) (Homo sapiens, UniProt P30291); assay: HiBiT degradation assay, WEE1 kinase domain; type: cell-based
WEE1 kinase domain (residues 290-576), sequence (P30291 290-576): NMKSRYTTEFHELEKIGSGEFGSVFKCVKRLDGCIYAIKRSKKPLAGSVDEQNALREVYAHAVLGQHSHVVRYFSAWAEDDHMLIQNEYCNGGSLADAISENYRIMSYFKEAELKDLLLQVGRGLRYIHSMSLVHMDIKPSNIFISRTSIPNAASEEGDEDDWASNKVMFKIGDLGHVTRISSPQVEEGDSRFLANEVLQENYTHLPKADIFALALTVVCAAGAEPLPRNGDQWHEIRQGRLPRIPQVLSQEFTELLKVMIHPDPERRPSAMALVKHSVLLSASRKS
In short: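 Pooled selected cells, checked for kinase expression by lytic HiBiT, grown with 10% FBS and 1% penicillin-streptomycin at 37°C, 5% CO2. Cells were dispensed and treated in triplicate or quadruplicate with DMSO balanced, then lysed for HiBiT luminescence after 6 h. For the MLN4924 arm, cells were pretreated 2 h with 1 μM MLN4924. HiBiT signal was normalized to CellTiter-Glo viability per matching condition and to DMSO.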

[4] = test system: NEK9, FAK, CDK4, CDK6, and WEE1; assay: Kinase degradation by Western blotting, MOLM-14 cells; type: cell-based, human; conditions: 24 hours; for kinase degradation activity compared between compounds: Western blot, DB0614 comparison at 1 μM
KLHDC2-WEE1 = KLHDC2-WEE1 (Homo sapiens, UniProt P30291+Q9Y2U9); assay: GST pulldown assay with purified KLHDC2 and WEE1 proteins; type: binding
KLHDC2-WEE1, sequence (P30291 299-569 limits assumed, one chain of several): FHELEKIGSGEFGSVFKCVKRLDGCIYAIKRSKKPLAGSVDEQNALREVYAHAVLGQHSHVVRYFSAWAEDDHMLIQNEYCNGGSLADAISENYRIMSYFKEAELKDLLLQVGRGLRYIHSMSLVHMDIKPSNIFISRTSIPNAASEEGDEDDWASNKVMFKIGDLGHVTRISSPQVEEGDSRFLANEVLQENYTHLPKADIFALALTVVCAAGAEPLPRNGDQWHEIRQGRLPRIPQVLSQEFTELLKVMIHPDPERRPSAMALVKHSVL
In short: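 Purified proteins were His6-GST-KLHDC2 (propeller domain, residues 1-362, lacking the autoinhibitory C-terminus; E. coli-expressed) and the WEE1 kinase domain with its tag removed by TEV. They were incubated with DMSO or test compound for 1 h on ice in 20 mM Tris-HCl pH 8.5, 150 mM NaCl, 1 mM TCEP, 0.05% NP-40 substitute. Glutathione-agarose was added for 1 h at 4°C, followed by three washes. Bound material was analysed by SDS-PAGE.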

WEE1 and CDK4 RNA = assay: RT-PCR of WEE1 and CDK4 RNA; type: cell-based, human; conditions: MOLM-14 cells, 1 μM, 24 hours
[5] = target: WEE1-nanoluciferase fusion protein (Homo sapiens, UniProt P30291); assay: WEE1 cellular engagement assay; type: cell-based; conditions: nano-BRET, HEK-293T cells, one hour
WEE1-nanoluciferase fusion protein, sequence (P30291 whole entry, the tested form may be a part): as the sequence (P30291 whole entry) above
In short: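 HEK-293T cells were transiently transfected with a WEE1-nanoluciferase plasmid. The next day they were replated at 8,000 cells/well in phenol red-free DMEM with 4% FBS, together with K-5 tracer and 2 μM MLN4924. After 1 h, DMSO-normalised test compound was added. One hour later, nano-BRET detection reagent was added. The BRET ratio (610/450 nm) was normalised to DMSO wells.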

WEE1 and CDK4 = assay: Kinase degradation by Western blotting in a panel of cancer cell lines; type: cell-based, human; conditions: 1 μM
In short: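 Cancer cell lines were grown in RPMI-1640 (MOLM-14, MV-4-11, MOLT-4, DLD1, K562, SW480, MDA-MB-231, MCF7), EMEM (Detroit 551) or DMEM (GIST-T1, Hs27), each with 10% FBS and 1% pen-strep at 37°C, 5% CO2. Cells were treated with test compound, washed in PBS and lysed with protease inhibitors. Equal protein was blotted; membranes were blocked in TBST/5% milk, then probed with primaries at 1:1,000 and HRP secondaries at 1:10,000.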

[6] = cited from earlier work
[7] = target: T4, His6-GST-KLHDC2 (residues 1-362, propellor domain, lacking the autoinhibitory C-terminus) (UniProt Q9Y2U9 1-362); assay: AlphaScreen or HTRF
T4 sequence (looked up): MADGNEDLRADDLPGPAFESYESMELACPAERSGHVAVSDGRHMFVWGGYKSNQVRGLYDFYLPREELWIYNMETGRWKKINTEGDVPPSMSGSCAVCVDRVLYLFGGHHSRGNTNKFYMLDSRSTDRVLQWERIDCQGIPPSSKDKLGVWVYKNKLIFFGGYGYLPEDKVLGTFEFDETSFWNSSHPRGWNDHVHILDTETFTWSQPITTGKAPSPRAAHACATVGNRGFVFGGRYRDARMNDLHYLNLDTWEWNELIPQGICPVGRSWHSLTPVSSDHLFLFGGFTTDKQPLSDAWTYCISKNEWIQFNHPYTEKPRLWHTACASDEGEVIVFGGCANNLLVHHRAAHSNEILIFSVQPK

[8] = 1 μM MLN4924 two hours, then six-hour experiment

Molecule: KYH1872 (26): two-PEG linker connects YHJ1039 with a seven amino acid SelK peptide (PPPMAGG) ({YHJ1039-two‑PEG linker}-PPPMAGG; reading uncertain)
- KLHDC2 binding (in words) (KLHDC2; biochemical binding assay, limit of detection ~2 nM): binds to the KLHDC2 protein; also recorded: tighter than the limit of detection
- effect on cell proliferation with MLN4924 co-treatment (MOLM-14 cells; co-treatment with increasing concentrations of MLN4924): blunted the negative effect
- EC50 (MOLM-14 cells; read-out: Cell viability (EC50), MOLM-14 cells, 72 hours after treatment): 1.06 µM
- DC50 (CDK4 [1]; read-out: DC50 CDK4, Western blotting, 24 hours): 0.457 µM
- time at which CDK4 degradation was observable (CDK4 [1]; time course Western blot): 12 h
- DC50 (CDK6): 1.07 µM
- DC50 (WEE1; read-out: DC50 WEE1, Western blotting, 24 hours): 0.302 µM
- time at which WEE1 degradation was observable (WEE1; time course Western blot): 12 h
- DC50 (NEK9): 1 µM
- DC50 (FAK): 0.933 µM
- CDK4 degradation after MLN4924 pretreatment (HiBiT) (CDK4 [2]; [8]): prevented WEE1 and CDK4 degradation
- Dmax CDK4 (HiBiT) (CDK4 [2]; maximum total fraction of the target degraded, given as a fraction, MOLM-14 cells, six hours): 0.32
- WEE1 degradation after MLN4924 pretreatment (HiBiT) [3, 8]: prevented WEE1 and CDK4 degradation
- DC50 WEE1-KD (HiBiT) ([3]; MOLM-14 cells, six hours, n.d. = not determined (no degradation)): 1,290 nM
- kinase degradation (Western blot, in words) ([4]; KYH1872 at 1 and 10 μM): induced the degradation
- kinase degradation activity compared between compounds [4]: slightly improved degradation activity when compared with KYH1886 (25)
- induced KLHDC2-WEE1 binding (KLHDC2-WEE1): can induce between KLHDC2-WEE1 binding
- WEE1 and CDK4 RNA levels (WEE1 and CDK4 RNA): not changed
- WEE1 engagement, fold less efficient than ZNL-02-096 ([5]; MLN4924 pretreated): ~ 300 fold
- WEE1 and CDK4 degradation in MOLM-14 and MV4-11 cells (WEE1 and CDK4): displayed WEE1 and CDK4 degradation

Molecule: KYH2011 (27): identical to KYH1872 (26) except reversed methionine stereocenter, PPP(D-Met)AGG ({YHJ1039-PEG2′}-PPP[dM]AGG; reading uncertain; also: printed as PPP(D-Met)AGG)
- Kd (KLHDC2; read-out: KLHDC2 binding (KD), TR-FRET, FITC-PPPMAGG probe, His6-GST-KLHDC2): 0.155 µM
- inhibition of cell proliferation (in words) (MOLM-14 cells; MOLM-14 cells, 72 hours): did not cause kinase degradation or inhibit cell proliferation

Molecule: CS(=O)(=O)Nc1cccc(-c2csc3cnc(Nc4ccc(N5CCN(CCCCCOc6cccc7c6C(=O)N(C6CCC(=O)NC6=O)C7=O)CC5)cc4)nc23)c1 (centres unmarked) [DB0614, reference compound]
- kinase degradation activity compared between compounds [4]: more effective kinase degrader than KYH1872 (26)
- cytotoxicity [6]: cytotoxic

- WEE1 target engagement (in words) ([5]; YHJ1039 versus AZD1775): comparable
Molecule: C=CCn1c(=O)c2cnc(Nc3ccc(N4CCN(C)CC4)cc3)nc2n1-c1cccc(C(C)(C)O)n1 [AZD1775, reference compound]

- Kd [7]: < 0.002 µM
Molecule: {YHJ1039-two‑PEG linker}-PPPMAGG (reading uncertain) [KYH1872 (26)]
